Measurements of several laboratories.
Each line is one published result; the experiments were not run side by side.
Observed: cell growth or viability

Cc1cc(=O)oc2cc(OCCCC[Se]C#N)ccc12
GI50 (HeLa; SRB): 0.98 µM

CC(C)C[C@H](NC(=O)[C@H](CC(C)C)NC(=O)[C@@H]1CCCN1C(=O)[C@H](C)NC(=O)[C@@H](NC(=O)[C@H](C)N)C(C)C)C(=O)N[C@@H](Cc1c[nH]cn1)C(=O)N[C@@H](CO)C(=O)N[C@H](C(=O)O)[C@@H](C)OP(=O)(O)O
IC50 (HeLa; MTT; 72 h): 1.05 µM

Cc1c(Cl)c(=O)oc2cc(OCCCC[Se]C#N)ccc12
GI50 (HeLa; SRB): 15 µM

COc1cccc2c1C(=O)c1c(O)c3c(c(O)c1C2=O)CC(O)(C(=O)CO)CC3OC1CC(NC(=O)OC2C=CCCCCC2)C(O)C(C)O1 (stereo not shown)
IC50 (HeLa; CCK-8; 72 h): > 10 µM

O=C1[O][Pt]2([NH][C@@H]3CCCC[C@H]3[NH]2)[O]C1=O
IC50 (SNU-449; imaging; 72 h): 12.9 µM

COC(=O)c1cc(C(C)=NNc2nc(-c3ccc(S(=O)(=O)F)cc3)cs2)ccc1O
IC50 (HSF; MTT; 96 h): 40.5 µM

N.N.[Cl][Pt][Cl]
IC50 (SU-DHL-6; ATP luminescence; 72 h): 7.06 µM

O=C1c2ccccc2-c2c3c(cc4ccnc1c24)OCO3
IC50 (HeLa; MTT; 75 h): 15.7 µM

CC[C@H](C)[C@H](NC(=O)[C@@H](N)CCC(=O)O)C(=O)N[C@@H](C)C(=O)N1CCC[C@H]1C(=O)N[C@H](C(=O)N[C@@H](CC(C)C)C(=O)N[C@@H](Cc1c[nH]cn1)C(=O)N[C@@H](CO)C(=O)N[C@H](C(=O)O)[C@@H](C)OP(=O)(O)O)C(C)C
IC50 (HeLa; MTT; 72 h): 0.96 µM

O=[N+]([O-])c1ccc(NCCCCN=C=S)c2nonc12
IC50 (HDFa; MTT; 24 h): 7.6 µM

CC(N)C(O)CCCCCCCCCCCCCCC(=O)CCCCCCCC(O)C(C)N (stereo not shown)
IC50 (HeLa): 24.5 µM

O=[N+]([O-])c1ccc(NCCCCCCN=C=S)c2nonc12
IC50 (HDFa; MTT; 24 h): 5.8 µM

COc1c(C)c2c(c(O)c1C/C=C(\C)CCC(=O)O)C(=O)OC2
IC50 (Hs-578T): 2.51 µM
